Assay results from ChEMBL document CHEMBL1127497, “Studies on antiulcer drugs. 7. 2-Guanidino-4-pyridylthiazoles as histamine H2-receptor antagonists with potent gastroprotective effects against nonsteroidal antiinflammatory drug-induced injury” (J Med Chem, 1994).
pIC50: −log10 of the molar value.

Experiments:
Rattus norvegicus [1] = experiment: Inhibition of aspirin induced gastric lesions in rats after peroral dose of 32 mg/kg; assay type: functional; conditions: Stomach, route oral
Procedure, shortened: (§1)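 Male SD rats (~200 g), fasted 24 h. Test compound given orally in 0.1% MC, then aspirin 200 mg/kg in 0.2 N HCl/0.1% MC (10 mL/kg) orally 30 min later. Rats killed 1 h after aspirin. Ulcer index is the summed lesion length (mm); % inhibition is relative to controls. Seven rats per group for screening; ED50 by probit from three doses, ten rats per dose.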

[2] = target: Histamine H2 receptor (Cavia porcellus) (UniProt P47747); experiment: H2 receptor antagonistic activity against histamine stimulated chronotropic response in isolated guinea pig right atrium at 1x10E-6 g/mL.; assay type: functional, tissue-based; conditions: Cardiac atrium
Sequence of Histamine H2 receptor (Cavia porcellus) (P47747 whole entry): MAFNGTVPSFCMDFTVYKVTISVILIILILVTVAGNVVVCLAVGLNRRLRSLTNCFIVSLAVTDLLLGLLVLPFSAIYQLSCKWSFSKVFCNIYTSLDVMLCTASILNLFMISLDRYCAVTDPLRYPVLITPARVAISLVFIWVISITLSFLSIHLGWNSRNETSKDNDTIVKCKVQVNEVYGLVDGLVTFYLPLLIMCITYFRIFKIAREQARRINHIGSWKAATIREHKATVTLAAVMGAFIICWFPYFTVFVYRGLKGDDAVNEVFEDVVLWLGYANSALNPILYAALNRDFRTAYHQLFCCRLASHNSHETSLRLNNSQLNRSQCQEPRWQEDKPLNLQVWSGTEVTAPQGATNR
Procedure, shortened: (§2)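 Guinea pig atrial strip under 0.3–0.6 g tension in Tyrode solution, 30 °C, gassed with 95% O2-5% CO2. Beating rate recorded. Histamine HCl 1 × 10-6 g/mL given; after washout, test compound added (single-concentration screen 1 × 10-6 g/mL) and histamine response compared before and 30 min after dosing. IC50 from three doses by probit analysis, three atria per dose.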

Rattus norvegicus [3] = experiment: Inhibition of histamine stimulated gastric acid secretion in lumen perfused anaesthetized rats after 1 mg/kg intravenous dose; assay type: functional; conditions: Stomach
Procedure, shortened: (§3)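 Male SD rats (~250 g), fasted 24 h, urethane 1.25 g/kg ip. Stomach lumen perfused with saline; perfusate titrated with 25 mM NaOH. Histamine infused iv at 3 mg/kg/h. At plateau, compound given iv at 1 mg/kg. Result expressed as maximal inhibition of acid output; n = 2.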

Canis familiaris [4] = experiment: Evaluated against tetragastrin stimulated gastric acid secretion in conscious Hiedenhain-pouch dogs at a dose of 0.32 mg/kg, po; assay type: functional; conditions: Canis lupus familiaris, Stomach
Procedure, shortened: (§4)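 Beagle Heidenhain-pouch dogs, 8–13 kg, oral dosing. Acid concentration titrated to pH 7 with 0.1 N NaOH; total acid output is volume × concentration. Change is relative to predosing output. ED50 by probit from three or four doses, three or four dogs per dose.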

Rattus norvegicus [5] = experiment: Effect on gastric mucosal blood flow 60 minutes after administration of HCl and aspirin after drug dosing at 32 mg/kg intragastrically; assay type: functional, Gastric mucosa; conditions: route intragastric
Procedure, shortened: (§5)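 Male rats, five per group, test drug suspended in 0.1% MC given intragastrically. Aspirin 200 mg/kg in 0.2 N HCl/0.1% MC (0.2 mL) given ig 15 min later. […] Reported as mean ± SEM and % of initial.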

Rattus norvegicus [6] = experiment: Effective dose against aspirin induced gastric lesions in rats after peroral administration; assay type: functional; conditions: Stomach, po; procedure, shortened: as §1
Rattus norvegicus [7] = experiment: Effect on gastric mucosal blood flow 30 minutes after administration of HCl and aspirin after drug dosing at 32 mg/kg intragastrically; assay type: functional, Gastric mucosa; conditions: route intragastric; procedure, shortened: as §5
Rattus norvegicus [8] = experiment: Evaluated for inhibition of basal gastric acid secretion in pyolus-ligated rats after intraduodenal administration; conditions: Stomach, id
Rattus norvegicus [9] = experiment: Effect on gastric mucosal blood flow 60 minutes after administration of HCl and aspirin after drug dosing at 10 mg/kg intragastrically; assay type: functional, Gastric mucosa; conditions: route intragastric; procedure, shortened: as §5
Rattus norvegicus [10] = experiment: Effective dose against indomethacin induced gastric lesions in rats after peroral administration; assay type: functional; conditions: Stomach, po
Procedure, shortened: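 Male SD rats (~200 g), fasted 24 h, dosed orally with test compound in 0.1% MC, ten per group. Indomethacin 5 mg/kg in 0.1% MC given orally 30 min later, then 0.35 N HCl (5 mL/kg) orally after 1 h. Killed 1 h after that. Ulcer index is the summed lesion length. ED50 by probit from three doses.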

Rattus norvegicus [11] = experiment: Effect on gastric mucosal blood flow 15 minutes before dosing of HCl and aspirin after drug dosing at 10 mg/kg intragastrically; assay type: functional, Gastric mucosa; conditions: route intragastric; procedure, shortened: as §5
Rattus norvegicus [12] = experiment: Effect on gastric mucosal blood flow 30 minutes after administration of HCl and aspirin after drug dosing at 10 mg/kg intragastrically; assay type: functional, Gastric mucosa; conditions: route intragastric; procedure, shortened: as §5
Rattus norvegicus [13] = experiment: Effect on gastric mucosal blood flow at basal value which is 15 minutes before dosing of drugs at 10 mg/kg intragastrically; assay type: functional, Gastric mucosa; conditions: route intragastric; procedure, shortened: as §5
Rattus norvegicus [14] = experiment: Effect on gastric mucosal blood flow at basal value which is 15 minutes before dosing of drugs at 32 mg/kg intragastrically; assay type: functional, Gastric mucosa; conditions: route intragastric; procedure, shortened: as §5
Rattus norvegicus [15] = experiment: Effect on gastric mucosal blood flow 15 minutes before dosing of HCl and aspirin after drug dosing at 32 mg/kg intragastrically; assay type: functional, Gastric mucosa; conditions: route intragastric; procedure, shortened: as §5
Canis familiaris [16] = experiment: Effective dose against tetragastrin stimulated gastric acid secretion in conscious Hiedenhain-pouch dogs after peroral administration; assay type: functional; conditions: Canis lupus familiaris, Stomach, po; procedure, shortened: as §4
Histamine H2 receptor = Histamine H2 receptor (Cavia porcellus, UniProt P47747); experiment: Compound was tested for H2 receptor antagonistic activity against histamine stimulated chronotropic response in isolated guinea pig right atrium; assay type: functional, tissue-based, Cardiac atrium; procedure, shortened: as §2
Sequence of Histamine H2 receptor (P47747 whole entry): as above

Rattus norvegicus [17] = experiment: Effect on gastric mucosal blood flow 60 minutes after administration of HCl and aspirin after drug dosing at 100 mg/kg intragastrically; assay type: functional, Gastric mucosa; conditions: route intragastric; procedure, shortened: as §5
Rattus norvegicus [18] = experiment: Effect on gastric mucosal blood flow at basal value which is 15 minutes before dosing of drugs at 100 mg/kg intragastrically; assay type: functional, Gastric mucosa; conditions: route intragastric; procedure, shortened: as §5
Rattus norvegicus [19] = experiment: Evaluated against histamine stimulated gastric acid secretion in lumen perfused anaesthetized rats after 1 mg/kg intravenous dose; assay type: functional; conditions: Stomach; procedure, shortened: as §3
Rattus norvegicus [20] = experiment: Effect on gastric mucosal blood flow 30 minutes after administration of HCl and aspirin after drug dosing at 100 mg/kg intragastrically; assay type: functional, Gastric mucosa; conditions: route intragastric; procedure, shortened: as §5
Rattus norvegicus [21] = experiment: Effect on gastric mucosal blood flow 15 minutes before dosing of HCl and aspirin after drug dosing at 100 mg/kg intragastrically; assay type: functional, Gastric mucosa; conditions: route intragastric; procedure, shortened: as §5
Canis familiaris [22] = experiment: Evaluated against tetragastrin stimulated gastric acid secretion in conscious Hiedenhain-pouch dogs at a dose of 0.32 mg/Kg, po; assay type: functional; conditions: Canis lupus familiaris, Stomach; procedure, shortened: as §4
Rattus norvegicus [23] = experiment: Evaluated for inhibition of basal gastric acid secretion on pyolus-ligated rats after intraduodenal administration; conditions: Stomach, id

Structure (SMILES)	inhibition in vivo at 32 mg/kg (Rattus norvegicus [1]) [%]	inhibition [2] [%]	inhibition in vivo at 1 mg/kg (Rattus norvegicus [3]) [%]	also measured
N=C(N)Nc1nc(-c2cccc(CNC(=O)C3CC3)n2)cs1	62	60	91	inhibition in vivo at 0.32 mg/kg (Canis familiaris [4]): 48%
N=C(N)Nc1nc(-c2cccc(CNC(N)=O)n2)cs1	34	100	98	inhibition in vivo at 0.32 mg/kg (Canis familiaris [4]): 78%
CCNC(=O)NCc1cccc(-c2csc(N=C(N)N)n2)n1	34	52	91	
N=C(N)Nc1nc(-c2cccc(CNC(=O)C3CCCO3)n2)cs1 (centres undefined)	66	7	6	
CS(=O)(=O)NCc1cccc(-c2csc(N=C(N)N)n2)n1	60	50	46	
N=C(N)Nc1nc(-c2cccc(CNC(=O)C3CCOC3)n2)cs1 (centres undefined)	42	32	51	
CC(=O)NCc1cccc(-c2csc(N=C(N)N)n2)n1.Cl	68	66	82	Flow rate (Rattus norvegicus [5]): 60.4 ml min-1 100g-1; ED50 (Rattus norvegicus [6]): 13.3 mg/kg; Flow rate (Rattus norvegicus [7]): 63.1 ml min-1 100g-1; ED50 (Rattus norvegicus [8]): 12.6 mg/kg; Flow rate (Rattus norvegicus [9]): 61 ml min-1 100g-1; ED50 (Rattus norvegicus [10]): 6.5 mg/kg; Flow rate (Rattus norvegicus [11]): 70.2 ml min-1 100g-1; Flow rate (Rattus norvegicus [12]): 67.9 ml min-1 100g-1; Flow rate (Rattus norvegicus [13]): 70.4 ml min-1 100g-1; Flow rate (Rattus norvegicus [14]): 58.9 ml min-1 100g-1; Flow rate (Rattus norvegicus [15]): 65.3 ml min-1 100g-1; ED50 (Canis familiaris [16]): 0.063 mg/kg; inhibition in vivo at 0.32 mg/kg (Canis familiaris [4]): 95%; pIC50 (Histamine H2 receptor): 5.89
N=C(N)Nc1nc(-c2ccc(CC(=N)NS(N)(=O)=O)o2)cs1	49	84	99	inhibition in vivo at 0.32 mg/kg (Canis familiaris [4]): 92%
N=C(N)Nc1nc(-c2cccc(CNC(=O)C3CCCCCC3)n2)cs1	93	13	43	inhibition in vivo at 0.32 mg/kg (Canis familiaris [4]): 67%
CC(=O)NCc1cc(-c2csc(N=C(N)N)n2)ccn1	42		40	
N=C(N)Nc1nc(-c2cccc(CNC(=O)CSCc3ccco3)n2)cs1	49	76	16	
N=C(N)Nc1nc(-c2cccc(CNC=O)n2)cs1	57	46	83	
C/N=C(/NCc1cccc(-c2csc(N=C(N)N)n2)n1)NS(C)(=O)=O	10	29	24	
CC(=O)NCc1cncc(-c2csc(N=C(N)N)n2)c1	42	22	10	
N=C(N)Nc1nc(-c2cccc(CC(=N)NS(N)(=O)=O)n2)cs1	16		42	
CCC(=O)NCc1cccc(-c2csc(N=C(N)N)n2)n1	70	72	81	inhibition in vivo at 0.32 mg/kg (Canis familiaris [4]): 50%
N=C(N)Nc1nc(-c2cccc(CNC(=O)C3CCC3)n2)cs1	82	2	61	
N=C(N)Nc1nc(-c2cccc(CNC(=O)c3ccco3)n2)cs1	69	13	34	

Structure (SMILES)	inhibition in vivo at 32 mg/kg (Rattus norvegicus [1]) [%]	inhibition [2] [%]	inhibition in vivo at 1 mg/kg (Rattus norvegicus [3]) [%]	also measured
CCCNC(=O)NCc1cccc(-c2csc(N=C(N)N)n2)n1	42	82	90	
CCS(=O)(=O)N/C=N\Cc1cccc(-c2csc(N=C(N)N)n2)n1	1	4	-18	
CC(C)(C)C(=O)NCc1cccc(-c2csc(N=C(N)N)n2)n1	58		22	
CC(C)C(=O)NCc1cccc(-c2csc(N=C(N)N)n2)n1	65	62	21	
CSCC(=O)NCc1cccc(-c2csc(N=C(N)N)n2)n1	80	37	4	
N=C(N)Nc1nc(-c2cccc(CNC(=O)C3CCCC3)n2)cs1	92	32	67	inhibition in vivo at 0.32 mg/kg (Canis familiaris [4]): 22%
CNC(=C[N+](=O)[O-])NCCSCc1ccc(CN(C)C)o1 [RANITIDINE]	3	44		Flow rate (Rattus norvegicus [17]): 55.4 ml min-1 100g-1; Flow rate (Rattus norvegicus [18]): 85.3 ml min-1 100g-1; ED50 (Rattus norvegicus [6]): > 100 mg/kg; inhibition in vivo at 1 mg/kg (Rattus norvegicus [19]): 72%; Flow rate (Rattus norvegicus [20]): 53.4 ml min-1 100g-1; Flow rate (Rattus norvegicus [21]): 82.3 ml min-1 100g-1; inhibition in vivo at 0.32 mg/kg (Canis familiaris [22]): 41%; ED50 (Rattus norvegicus [23]): 30.5 mg/kg; ED50 (Canis familiaris [16]): 0.3 mg/kg; pIC50 (Histamine H2 receptor): 5.47
NC(N)=Nc1nc(CSCCC(N)=NS(N)(=O)=O)cs1 [FAMOTIDINE]				pIC50 (Histamine H2 receptor): 6.52
C/N=C(\NC#N)NCc1cccc(-c2csc(N=C(N)N)n2)n1	37	43	15	
CC(=O)NCCc1cccc(-c2csc(N=C(N)N)n2)n1	31	3	58	
NC(N)=Nc1nc(CSCC/C(N)=N/S(N)(=O)=O)cs1 [FAMOTIDINE]	22	87	96	Flow rate (Rattus norvegicus [5]): 43.4 ml min-1 100g-1; ED50 (Rattus norvegicus [6]): > 100 mg/kg; Flow rate (Rattus norvegicus [7]): 46.9 ml min-1 100g-1; ED50 (Rattus norvegicus [8]): 3.5 mg/kg; Flow rate (Rattus norvegicus [9]): 50.5 ml min-1 100g-1; ED50 (Rattus norvegicus [10]): > 100 mg/kg; Flow rate (Rattus norvegicus [11]): 73 ml min-1 100g-1; Flow rate (Rattus norvegicus [12]): 62.5 ml min-1 100g-1; Flow rate (Rattus norvegicus [13]): 68.6 ml min-1 100g-1; Flow rate (Rattus norvegicus [14]): 58.4 ml min-1 100g-1; Flow rate (Rattus norvegicus [15]): 60.5 ml min-1 100g-1; ED50 (Canis familiaris [16]): 0.042 mg/kg; inhibition in vivo at 0.32 mg/kg (Canis familiaris [4]): 96%
N=C(N)Nc1nc(-c2cccc(CNC(=O)C3CCC(=O)CC3)n2)cs1	62	2	37	
N=C(N)Nc1nc(-c2cccc(CNC(=O)C3CCCCC3)n2)cs1	62	23	23	
CNC(=O)NCc1cccc(-c2csc(N=C(N)N)n2)n1	57	86	79	
CC(=O)Nc1cccc(-c2csc(N=C(N)N)n2)n1	43		16	
N=C(N)Nc1nc(-c2cccc(CNC(=O)C(F)(F)F)n2)cs1	43	72	43	
CCCC(=O)NCc1cccc(-c2csc(N=C(N)N)n2)n1	56	25	71	
CN/C(=C\[N+](=O)[O-])NCc1cccc(-c2csc(N=C(N)N)n2)n1	-27	-14	18	
